In ChEMBL document CHEMBL1765073, “Synthesis and structure-activity relationship studies of urea-containing pyrazoles as dual inhibitors of cyclooxygenase-2 and soluble epoxide hydrolase” (J Med Chem, 2011):
Calls of active or inactive are those of the source. No cut-off for these calls is given here.

Legend:
[1] = target: T1, Prostaglandin G/H synthase 1 (Ovis aries) (UniProt P05979); assay: Inhibition of ovine COX-1 at 100 uM after 2 mins by fluorescence assay
T1 sequence (whole entry): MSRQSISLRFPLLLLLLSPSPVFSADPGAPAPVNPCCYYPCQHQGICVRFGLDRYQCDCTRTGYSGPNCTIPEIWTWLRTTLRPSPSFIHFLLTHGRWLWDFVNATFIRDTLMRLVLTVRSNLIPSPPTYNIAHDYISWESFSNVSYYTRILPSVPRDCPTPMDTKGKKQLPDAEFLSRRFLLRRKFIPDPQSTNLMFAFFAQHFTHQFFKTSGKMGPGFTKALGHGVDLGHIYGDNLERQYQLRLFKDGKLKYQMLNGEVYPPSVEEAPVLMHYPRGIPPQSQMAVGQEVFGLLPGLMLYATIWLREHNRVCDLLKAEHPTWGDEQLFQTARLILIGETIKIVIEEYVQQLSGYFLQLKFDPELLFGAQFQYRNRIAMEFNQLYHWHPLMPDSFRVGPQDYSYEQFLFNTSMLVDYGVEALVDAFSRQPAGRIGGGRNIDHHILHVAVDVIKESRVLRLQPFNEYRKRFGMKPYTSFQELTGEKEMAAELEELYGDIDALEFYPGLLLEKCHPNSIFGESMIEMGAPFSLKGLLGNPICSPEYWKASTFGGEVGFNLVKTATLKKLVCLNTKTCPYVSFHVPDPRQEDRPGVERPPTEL
Summary of the method: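 Ovine COX-1 was tested in a fluorescent kit assay in 100 mM Tris-HCl, pH 8.0, with heme and ADHP substrate. Inhibitor was added at a final 100 µM, then the reaction was started with arachidonic acid for 2 min at room temperature. Resorufin was read at ex 535/em 590 nm, and % inhibition was taken against a no-inhibitor control.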

Rattus norvegicus [2] = assay: Antiallodynic activity in Sprague-Dawley rat von Frey hair mechanically-stimulated inflammatory pain model assessed as reversal of LPS-induced decrease in paw withdrawal latency at 10 mg/kg, sc administered 60 mins before LPS challenge
[3] = target: T2, Polyunsaturated fatty acid 5-lipoxygenase (Homo sapiens) (UniProt P09917); assay: Inhibition of human 5-lipoxygenase at 10 uM
T2 sequence (whole entry): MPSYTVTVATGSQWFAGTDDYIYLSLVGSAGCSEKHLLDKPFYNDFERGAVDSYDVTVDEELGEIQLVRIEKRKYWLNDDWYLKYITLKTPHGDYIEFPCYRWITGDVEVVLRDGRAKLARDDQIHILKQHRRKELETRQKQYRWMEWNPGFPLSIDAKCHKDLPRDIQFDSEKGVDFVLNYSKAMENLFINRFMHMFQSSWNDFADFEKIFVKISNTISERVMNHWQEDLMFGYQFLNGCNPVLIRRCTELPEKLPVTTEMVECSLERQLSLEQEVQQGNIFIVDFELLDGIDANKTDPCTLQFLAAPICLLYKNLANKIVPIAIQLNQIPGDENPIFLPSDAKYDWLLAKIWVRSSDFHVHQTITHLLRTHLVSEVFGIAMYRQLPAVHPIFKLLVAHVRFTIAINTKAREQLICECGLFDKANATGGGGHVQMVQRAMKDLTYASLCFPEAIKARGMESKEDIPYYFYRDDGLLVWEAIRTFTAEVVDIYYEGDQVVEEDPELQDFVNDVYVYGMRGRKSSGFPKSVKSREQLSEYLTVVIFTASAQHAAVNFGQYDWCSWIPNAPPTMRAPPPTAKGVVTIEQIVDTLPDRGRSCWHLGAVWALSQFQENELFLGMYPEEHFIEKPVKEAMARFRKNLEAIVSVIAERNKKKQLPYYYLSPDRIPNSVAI

[4] = Half life in Sprague-Dawley rat at 1 mg/kg, po; type: ADME, organism-based; parameters: dose 1 mg/kg, route oral; settings: in vivo
Summary of the method: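 Male Sprague-Dawley rats (8 weeks, 250–300 g, n = 4) were dosed orally at 1 mg/kg in oleic-ester-rich triglyceride with 10% PEG 400. Tail-vein blood (10 µL) was taken at 0–24 h, mixed with water and stored at −80 °C. Drug was quantified by LC/MS/MS, and t1/2 came from non-compartmental analysis of each rat.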

U-937 = assay: Cytotoxicity against human U937 cells; type: cell-based
Rattus norvegicus [5] = assay: Toxicity in Sprague-Dawley rat von Frey hair mechanically-stimulated […] pain model assessed as overt signs of behavioral changes at 10 mg/kg, sc after 9 hrs; type: organism-based; parameters: dose 10 mg/kg, route subcutaneous; settings: in vivo
Summary of the method: (§1)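 Male Sprague-Dawley rats treated s.c. (10 mg/kg, PEG400 vehicle) in the LPS von Frey study were observed over nine hours on the test day. Animals were checked for behavioral changes and for acute signs such as lacrimation, porphyrin exudation, frozen or hunched posture, gasping or chattering.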

Rattus norvegicus [6] = assay: Toxicity in Sprague-Dawley rat von Frey hair mechanically-stimulated […] pain model assessed as acute observable symptoms of toxicity at 10 mg/kg, sc after 9 hrs; type: organism-based; parameters: dose 10 mg/kg, route subcutaneous; settings: in vivo; summary of the method: as §1

SMILES	inhibition [1] [%]	other results
NS(=O)(=O)c1ccc(-n2nc(CCCNC(=O)NC34CC5CC(CC(C5)C3)C4)cc2-c2ccccc2)cc1	7	
NS(=O)(=O)c1ccc(-n2nc(CCCNC(=O)NC3CCCCCC3)cc2-c2ccccc2)cc1	10	
CS(=O)(=O)c1ccc(-n2nc(CNC(=O)Nc3ccc(C(F)(F)F)cc3)cc2-c2ccccc2)cc1	11	
Cc1ccc(-c2cc(C(F)(F)F)nn2-c2ccc(S(N)(=O)=O)cc2)cc1		Activity (Rattus norvegicus [2]): Active; inhibition [3]: 80%
NS(=O)(=O)c1ccc(-n2nc(CCNC(=O)Nc3cccc(C(F)(F)F)c3)cc2-c2ccccc2)cc1	22	
CC(C)c1cccc(C(C)C)c1NC(=O)NCCCc1cc(-c2ccccc2)n(-c2ccc(S(N)(=O)=O)cc2)n1	6	
CS(=O)(=O)c1ccc(-n2nc(CNC(=O)Nc3cccc(C(F)(F)F)c3)cc2-c2ccccc2)cc1	8	
CS(=O)(=O)c1ccc(-n2nc(CCCNC(=O)Nc3cccc(C(F)(F)F)c3)cc2-c2ccccc2)cc1	6	
NS(=O)(=O)c1ccc(-n2nc(NC(=O)Nc3cccc(C(F)(F)F)c3)cc2-c2ccccc2)cc1	34	
CS(=O)(=O)c1ccc(-n2nc(CNC(=O)Nc3ccc(OC(F)(F)F)cc3)cc2-c2ccccc2)cc1	10	
NS(=O)(=O)c1ccc(-n2nc(CCCNC(=O)Nc3ccc(Cl)cc3)cc2-c2ccccc2)cc1	15	
CS(=O)(=O)c1ccc(-n2nc(CNC(=O)NC34CC5CC(CC(C5)C3)C4)cc2-c2ccccc2)cc1	13	
CS(=O)(=O)c1ccc(-n2nc(CNC(=O)NC3CCCCCC3)cc2-c2ccccc2)cc1	3	
Cc1ccc(-c2cc(CCCNC(=O)Nc3cccc(C(F)(F)F)c3)nn2-c2ccc(S(N)(=O)=O)cc2)cc1	12	
NS(=O)(=O)c1ccc(-n2nc(CCCNC(=O)Nc3ccc(OC(F)(F)F)cc3)cc2-c2ccccc2)cc1	14	half-life [4]: 12 h
NS(=O)(=O)c1ccc(-n2nc(CCCNC(=O)Nc3ccc(C(F)(F)F)cc3)cc2-c2ccccc2)cc1	23	Activity (U-937): Non-toxic; Activity (Rattus norvegicus [2]): Active; inhibition [3]: 83%; Activity (Rattus norvegicus [5]): Non-toxic; Activity (Rattus norvegicus [6]): Non-toxic
O=C(NC12CC3CC(CC(C3)C1)C2)N[C@H]1CC[C@H](Oc2ccc(C(=O)O)cc2)CC1	25	Activity (Rattus norvegicus [2]): Active
NS(=O)(=O)c1ccc(-n2nc(CCCNC(=O)Nc3cccc(C(F)(F)F)c3)cc2-c2ccccc2)cc1	27	
CC(C)(C)c1cc(CNC(=O)Nc2cccc(C(F)(F)F)c2)nn1-c1ccc(S(C)(=O)=O)cc1	2	
NS(=O)(=O)c1ccc(-n2nc(CNC(=O)Nc3cccc(C(F)(F)F)c3)cc2-c2ccccc2)cc1	17	
NS(=O)(=O)c1ccc(-n2nc(CCCNC(=O)Nc3ccccc3)cc2-c2ccccc2)cc1	16	
